Assay results as given in ChEMBL document CHEMBL1138555, “N-acylated and N,N'-diacylated imidazolidine-2-thione derivatives and N,N'-diacylated tetrahydropyrimidine-2(1H)-thione analogues: synthesis and antiproliferative activity” (Eur J Med Chem, 2009).

How the values were obtained:
[1] = system: UO-31; assay: Growth inhibition of human UO31 cells after 48 hrs by sulforhodamine B assay; assay type: functional; conditions: UO-31, 48 h
Summary of the method: (§1)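 NCI in vitro panel screen. Compounds tested at five 10-fold dilutions, 10^-4 to 10^-8 M. Cells in 96-well plates were exposed for the last 48 h of a 72 h incubation. Viability/growth was read by sulforhodamine B protein assay. GI50 is the concentration giving 50% growth inhibition. Values beyond the tested range are reported as greater or less than the maximum or minimum concentration.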

[2] = system: NCI-H460; assay: Growth inhibition of human NCI-H460 cells after 48 hrs by sulforhodamine B assay; assay type: functional; conditions: NCI-H460, 48 h
Summary of the method: (§2)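 NCI screen panel. Five 10-fold concentrations from 10^-4 to 10^-8 M. Exposure for the last 48 h of a 72 h incubation. Growth estimated by sulforhodamine B protein assay. GI50 is the concentration giving 50% growth inhibition. Where that level was not reached or was exceeded, the value is given as above or below the highest or lowest concentration tested.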

[3] = system: SNB-19; assay: Growth inhibition of human SNB19 cells after 48 hrs by sulforhodamine B assay; assay type: functional; conditions: SNB-19, 48 h; summary of the method: as §1
[4] = system: MT4; assay: Antiproliferative activity against human MT4 cells assessed as reduction of growth by MTT assay; assay type: functional, cell-based
Summary of the method: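 MT-4 lymphoblastoid T cells (ATCC) in RPMI 1640 with 10% FCS, penicillin/streptomycin, checked for mycoplasma. 1 × 10⁴ mock-infected cells per well with serial dilutions from a 100 mM DMSO stock. Incubated 4 days at 37 °C, viable cells counted by MTT. IC50 versus untreated controls by linear regression. Mean of three separate experiments.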

[5] = system: U-251; assay: Growth inhibition of human U251 cells after 48 hrs by sulforhodamine B assay; assay type: functional; conditions: U-251, 48 h; summary of the method: as §1
[6] = system: HOP-92; assay: Growth inhibition of human HOP92 cells after 48 hrs by sulforhodamine B assay; assay type: functional; conditions: HOP-92, 48 h; summary of the method: as §2
[7] = system: A549; assay: Growth inhibition of human A549 cells after 48 hrs by sulforhodamine B assay; assay type: functional; conditions: A549, 48 h; summary of the method: as §2
[8] = system: RXF 393; assay: Growth inhibition of human RXF393 cells after 48 hrs by sulforhodamine B assay; assay type: functional; conditions: RXF 393, 48 h; summary of the method: as §2
[9] = system: SK-OV-3; assay: Growth inhibition of human SKOV3 cells after 48 hrs by sulforhodamine B assay; assay type: functional; conditions: SK-OV-3, 48 h; summary of the method: as §2
[10] = system: K562; assay: Growth inhibition of human K562 cells after 48 hrs by sulforhodamine B assay; assay type: functional; conditions: K562, 48 h; summary of the method: as §2
[11] = system: HT-29; assay: Growth inhibition of human HT-29 cells after 48 hrs by sulforhodamine B assay; assay type: functional; conditions: HT-29, 48 h; summary of the method: as §2
[12] = system: HL-60(TB); assay: Growth inhibition of human HL-60(TB) cells after 48 hrs by sulforhodamine B assay; assay type: functional; conditions: HL-60, 48 h
Summary of the method: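 NCI 60-cell-line screen protocol: cells exposed to compound at five 10-fold dilutions from 10^-4 to 10^-8 M for the last 48 h of a 72 h incubation. Sulforhodamine B protein assay estimated viability/growth. GI50 (50% growth inhibition) derived; where not reached or exceeded, reported as greater or less than the highest or lowest concentration tested.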

[13] = system: NCI-H23; assay: Growth inhibition of human NCI-H23 cells after 48 hrs by sulforhodamine B assay; assay type: functional; conditions: NCI-H23, 48 h; summary of the method: as §2
[14] = system: TK-10; assay: Growth inhibition of human TK10 cells after 48 hrs by sulforhodamine B assay; assay type: functional; conditions: TK-10, 48 h; summary of the method: as §1
[15] = system: Malme-3M; assay: Growth inhibition of human MALME-3M cells after 48 hrs by sulforhodamine B assay; assay type: functional; summary of the method: as §2
[16] = system: NCI-H322M; assay: Growth inhibition of human NCI-H322M cells after 48 hrs by sulforhodamine B assay; assay type: functional; summary of the method: as §2
[17] = system: HOP-62; assay: Growth inhibition of human HOP62 cells after 48 hrs by sulforhodamine B assay; assay type: functional; conditions: HOP-62, 48 h; summary of the method: as §2
[18] = system: SNB-75; assay: Growth inhibition of human SNB75 cells after 48 hrs by sulforhodamine B assay; assay type: functional; conditions: SNB-75, 48 h; summary of the method: as §1
[19] = system: NCI-H522; assay: Growth inhibition of human NCI-H522 cells after 48 hrs by sulforhodamine B assay; assay type: functional; conditions: NCI-H522, 48 h; summary of the method: as §2
[20] = system: MDA-MB-435; assay: Growth inhibition of human MDA-MB-435 cells after 48 hrs by sulforhodamine B assay; assay type: functional; conditions: MDA-MB-435, 48 h; summary of the method: as §2
[21] = system: ACHN; assay: Growth inhibition of human ACHN cells after 48 hrs by sulforhodamine B assay; assay type: functional; summary of the method: as §2
[22] = system: M14; assay: Growth inhibition of human M14 cells after 48 hrs by sulforhodamine B assay; assay type: functional; conditions: M14, 48 h; summary of the method: as §2
[23] = system: SF-268; assay: Growth inhibition of human SF268 cells after 48 hrs by sulforhodamine B assay; assay type: functional; conditions: SF-268, 48 h; summary of the method: as §2
[24] = system: IGROV-1; assay: Growth inhibition of human IGROV1 cells after 48 hrs by sulforhodamine B assay; assay type: functional; conditions: IGROV-1, 48 h; summary of the method: as §2
[25] = system: KM12; assay: Growth inhibition of human KM12 cells after 48 hrs by sulforhodamine B assay; assay type: functional; conditions: KM12, 48 h; summary of the method: as §2
[26] = system: SW-620; assay: Growth inhibition of human SW620 cells after 48 hrs by sulforhodamine B assay; assay type: functional; conditions: SW-620, 48 h; summary of the method: as §1
[27] = system: SK-MEL-2; assay: Growth inhibition of human SK-MEL-2 cells after 48 hrs by sulforhodamine B assay; assay type: functional; conditions: SK-MEL-2, 48 h; summary of the method: as §2
[28] = system: SF-539; assay: Growth inhibition of human SF539 cells after 48 hrs by sulforhodamine B assay; assay type: functional; conditions: SF-539, 48 h; summary of the method: as §2
[29] = system: OVCAR-4; assay: Growth inhibition of human OVCAR4 cells after 48 hrs by sulforhodamine B assay; assay type: functional; conditions: OVCAR-4, 48 h; summary of the method: as §2
[30] = system: T47D; assay: Growth inhibition of human T47D cells after 48 hrs by sulforhodamine B assay; assay type: functional; summary of the method: as §1
[31] = system: MCF7; assay: Growth inhibition of human MCF7 cells after 48 hrs by sulforhodamine B assay; assay type: functional; conditions: MCF7, 48 h; summary of the method: as §2
[32] = system: MOLT-4; assay: Growth inhibition of human MOLT4 cells after 48 hrs by sulforhodamine B assay; assay type: functional; conditions: MOLT-4, 48 h; summary of the method: as §2
[33] = system: HCT-15; assay: Growth inhibition of human HCT15 cells after 48 hrs by sulforhodamine B assay; assay type: functional; conditions: HCT-15, 48 h; summary of the method: as §2
[34] = system: OVCAR-8; assay: Growth inhibition of human OVCAR8 cells after 48 hrs by sulforhodamine B assay; assay type: functional; conditions: OVCAR-8, 48 h; summary of the method: as §2
[35] = system: PC-3; assay: Growth inhibition of human PC3 cells after 48 hrs by sulforhodamine B assay; assay type: functional; conditions: PC-3, 48 h; summary of the method: as §2
[36] = system: BT-549; assay: Growth inhibition of human BT549 cells after 48 hrs by sulforhodamine B assay; assay type: functional; conditions: BT-549, 48 h; summary of the method: as §2
[37] = system: CAKI-1; assay: Growth inhibition of human Caki1 cells after 48 hrs by sulforhodamine B assay; assay type: functional; conditions: CAKI-1, 48 h; summary of the method: as §2
[38] = system: EKVX; assay: Growth inhibition of human EKVX cells after 48 hrs by sulforhodamine B assay; assay type: functional; summary of the method: as §2
[39] = system: SK-MEL-5; assay: Growth inhibition of human SK-MEL-5 cells after 48 hrs by sulforhodamine B assay; assay type: functional; conditions: SK-MEL-5, 48 h; summary of the method: as §2
[40] = system: CCRF-CEM; assay: Growth inhibition of human CCRF-CEM cells after 48 hrs by sulforhodamine B assay; assay type: functional; summary of the method: as §2
[41] = system: SK-MEL-28; assay: Growth inhibition of human SK-MEL-28 cells after 48 hrs by sulforhodamine B assay; assay type: functional; conditions: SK-MEL-28, 48 h; summary of the method: as §2
[42] = Growth inhibition of human […] cells after 48 hrs by sulforhodamine B assay; assay type: functional; summary of the method: as §2
[43] = system: SN12C; assay: Growth inhibition of human SN12C cells after 48 hrs by sulforhodamine B assay; assay type: functional; summary of the method: as §1
[44] = system: SF-295; assay: Growth inhibition of human SF295 cells after 48 hrs by sulforhodamine B assay; assay type: functional; conditions: SF-295, 48 h; summary of the method: as §2
[45] = system: OVCAR-3; assay: Growth inhibition of human OVCAR-3 cells after 48 hrs by sulforhodamine B assay; assay type: functional; conditions: OVCAR-3, 48 h; summary of the method: as §2
[46] = system: COLO 205; assay: Growth inhibition of human COLO205 cells after 48 hrs by sulforhodamine B assay; assay type: functional; conditions: COLO 205, 48 h; summary of the method: as §2
[47] = system: UACC-62; assay: Growth inhibition of human UACC62 cells after 48 hrs by sulforhodamine B assay; assay type: functional; conditions: UACC-62, 48 h; summary of the method: as §1
[48] = system: MDA-MB-231; assay: Growth inhibition of human MDA-MB-231 cells after 48 hrs by sulforhodamine B assay; assay type: functional; conditions: MDA-MB-231, 48 h; summary of the method: as §2
[49] = system: HCT-116; assay: Growth inhibition of human HCT116 cells after 48 hrs by sulforhodamine B assay; assay type: functional; conditions: HCT-116, 48 h; summary of the method: as §2
[50] = system: DU-145; assay: Growth inhibition of human DU145 cells after 48 hrs by sulforhodamine B assay; assay type: functional; conditions: DU-145, 48 h; summary of the method: as §2
[51] = system: LOX IMVI; assay: Growth inhibition of human LOXIMVI cells after 48 hrs by sulforhodamine B assay; assay type: functional; summary of the method: as §2
[52] = system: 786-0; assay: Growth inhibition of human 786-0 cells after 48 hrs by sulforhodamine B assay; assay type: functional; conditions: 786-0, 48 h; summary of the method: as §2
[53] = system: SR; assay: Growth inhibition of human SR cells after 48 hrs by sulforhodamine B assay; assay type: functional; summary of the method: as §1

For N#C/C(=C\N1CCN(C(=O)c2ccco2)C1=S)C(=O)c1ccccc1, the GI50 [1] was 10.2 µM, the GI50 [2] was 9.5 µM and the GI50 [3] was 39.7 µM. The IC50 [4] was 3 µM, the GI50 [5] was 17 µM and the GI50 [6] was 26.9 µM. The GI50 [7] was 22 µM, the GI50 [8] was 4.1 µM and the GI50 [9] was 37.4 µM. It also gave a GI50 [10] of 5.5 µM, a GI50 [11] of 30.5 µM and a GI50 [12] of 31.5 µM. For the same molecule, the GI50 [13] was 15.2 µM, the GI50 [14] was 10.5 µM and the GI50 [15] was 30.7 µM. The GI50 [16] was 23.4 µM, the GI50 [17] was 22 µM and the GI50 [18] was 68.2 µM. It also gave a GI50 [19] of 3.7 µM, a GI50 [20] of 11 µM and a GI50 [21] of 16.6 µM. For the same molecule, the GI50 [22] was 14.9 µM, the GI50 [23] was 31.2 µM and the GI50 [24] was 19.4 µM. For the same molecule, the GI50 [25] was 6.5 µM, the GI50 [26] was 5.9 µM and the GI50 [27] was 3.7 µM. For the same molecule, the GI50 [28] was 2.2 µM, the GI50 [29] was 29.8 µM and the GI50 [30] was 7.2 µM. For the same molecule, the GI50 [31] was 4.5 µM, the GI50 [32] was 43.7 µM and the GI50 [33] was 5.7 µM. The GI50 [34] was 25.4 µM, the GI50 [35] was 31.7 µM and the GI50 [36] was 7.8 µM. The GI50 [37] was 12.5 µM, the GI50 [38] was 17.8 µM and the GI50 [39] was 8.3 µM. For the same molecule, the GI50 [40] was 41.9 µM, the GI50 [41] was 28 µM and the GI50 [42] was 5.6 µM. It also gave a GI50 [43] of 8.6 µM, a GI50 [44] of 43.6 µM and a GI50 [45] of 18.2 µM. For the same molecule, the GI50 [46] was 23.2 µM, the GI50 [47] was 12.9 µM and the GI50 [48] was 13.7 µM. The GI50 [49] was 9.1 µM, the GI50 [50] was 5 µM and the GI50 [51] was 17.9 µM. It also gave a GI50 [52] of 16.1 µM and a GI50 [53] of 2.8 µM.
